Laboratory results as given in PubChem BioAssay.
Activity calls are given as the source filed them.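 The calls were made as follows, unless noted: active = viability at or under a set limit in both replicates, limit being median viability minus 3 SD (cut at about 48% in these data, passing the limit was not always enough); inconclusive = at or under the limit in just one replicate; inactive = at or above the limit in both replicates.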

How the values were obtained:
[1] = reduced viability of SK-BR-3 breast cancer cells – cell-based, 24 h, human, pilot screen (AID 572;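 active = viability at or below 10% of carrier control in both of two separate runs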;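 also: compound exposure lasted between 18 and 24 h rather than exactly 24 h; 100% = carrier-treated control wells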); settings: SK-BR-3 viability, CellTiter-Glo luminescence, at 10 µM, stronger effect = lower value
[2] = HUVEC growth inhibition – cell-based, human, primary screen (AID 575;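 active = viability at or below 30% in both replicate assays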;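 also: 100% = median of untreated cell wells with 0.1% DMSO on each plate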); settings: HUVEC proliferation, CellTiter-Glo luminescence, 72 h; at 10 µM; stronger effect = lower value
In short: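 Test system: primary human umbilical vein endothelial cells; medium: endothelial basal medium with 2% FBS plus growth supplements; dosing: 10 µM compound only; times: 72 h treatment at 37 °C; signal: CTG luminescence; read-out: % viability relative to median vehicle-well signal on each plate; control set: vehicle and MePR control wells; plate: 384-well, collagen-coated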

[3] = H69AR cell proliferation blockers – human, duplicate replicates, primary screen (AID 580); settings: H69AR lung tumor cells viability, ATP luminescence, 72 h; at 10 µM; stronger effect = lower value;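 also: 100% = mean luminescence of untreated wells and 0% = no signal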
[4] = MRP1 drug-resistance reversers in H69AR cells – cell-based, doxorubicin co-treatment, pilot screen (AID 601;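 active = viability loss from added drug above about 55%, and viability with drug at most 40%, in both replicates, limit read from the data, passing the limit was not always enough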); settings: CellTiter-Glo, 72 h, at 10 µM; for differential viability (reversal): stronger effect = higher value
[5] = yeast transport mutant growth inhibition pilot in 384-well plates, post-Golgi transport modulator project (AID 636; in the data active = inhibition above about 31%); settings: absorbance 615 nm, about 18 h, stronger effect = higher value
[6] = growth suppression of yeast trafficking mutant, preliminary HTS, modulators of trafficking downstream of Golgi apparatus project, 1536-format plate, OD 615 nm (AID 637; in the data active = inhibition above about 30%); settings: yeast transport mutant growth, absorbance 615 nm, 18 h; stronger effect = higher value
[7] = H69AR cells + 2 uM doxorubicin, measured here: viability with 2 uM doxorubicin, stronger effect = lower value
[8] = H69AR cells, compound alone cytotoxicity

SMILES | viability [1] | viability [2] | viability [3] | differential viability (reversal) ([4]; H69AR cells + 2 uM doxorubicin) | viability [4, 7] | viability [4, 8] | inhibition [5] | inhibition [6]
O=C(Nc1nc(-c2ccccc2)cs1)C1CCCO1 (stereo unspecified) | 91% (inactive) | 101% (inactive) | 94.2% (inactive) | 10.9% (inactive) | 83.3% | 94.2% | -4.4% (inactive) | -2.18% (inactive)
COc1ccc(S(=O)(=O)Nc2ccc(Cl)cn2)c(C)c1C | 100% (inactive) | 107% (inactive) | 88.5% (inactive) | 0.69% (inactive) | 87.8% | 88.5% | -0.93% (inactive) | 0% (inactive)
CCOc1ccc(NC(=O)CSc2nc3cccnc3n2CC)cc1 | 103% (inactive) | 114% (inactive) | 81.4% (inactive) | -0.765% (inactive) | 82.2% | 81.4% | -3.77% (inactive) | 4.1% (inactive)
CNC[C@H](O)c1cccc(O)c1 | 131% (inactive) | 93.7% (inactive) | 92.5% (inactive) | 7.67% (inactive) | 84.8% | 92.5% | -1.56% (inactive) | 2.5% (inactive)
O=C(Cn1cnc2c(cnn2-c2ccc(F)cc2)c1=O)N1CCN(c2ccccc2)CC1 | 97% (inactive) | 94% (inactive) | 70.3% (inactive) | 4.54% (inactive) | 65.8% | 70.3% | 0.39% (inactive) | -5.57% (inactive)
O=C(CSCc1n[nH]c(=O)[nH]1)NCCOc1cccc(Oc2ccccc2)c1 | 103% (inactive) | 102% (inactive) | 104% (inactive) | 3.55% (inactive) | 100% | 104% | -1.2% (inactive) | 2.73% (inactive)
CCn1c(SCc2cc(=O)[nH]c3ccccc23)nc2c1c(=O)n(C)c(=O)n2C | 95% (inactive) | 109% (inactive) | 92% (inactive) | -3.81% (inactive) | 95.8% | 92% | 0.68% (inactive) | -2.18% (inactive)
CCOC(=O)C1CCCN(C(=O)c2cc3c(-c4cccc(OC)c4)nn(C)c3s2)C1 (stereo unspecified) | 115% (inactive) | 56.1% (inactive) | 13.2% (active) | -69% (inactive) | 82.2% | 13.2% | -8.13% (inactive) | 1.64% (inactive)
O=C(c1ccc(F)cc1)C1CCN(CCn2c(=O)[nH]c3ccccc3c2=O)CC1 | 94% (inactive) | 89.5% (inactive) | 96.2% (inactive) | 1.93% (inactive) | 94.3% | 96.2% | -2.73% (inactive) | 1.33% (inactive)
O=C(CN1CCN(c2nc(-c3ccc(Cl)cc3)cs2)CC1)NCc1ccco1 | 67% (inactive) | 95.6% (inactive) | 97.9% (inactive) | 3.06% (inactive) | 94.8% | 97.9% | -5.07% (inactive) | -2.18% (inactive)
CN1CCc2c(sc3c2c(=O)n(-c2ccccc2)c2nnc(SCc4ccccc4)n32)C1 | 77% (inactive) | 108% (inactive) | 95.8% (inactive) | 9.76% (inactive) | 86% | 95.8% | -2.33% (inactive) | 1.82% (inactive)
CC(C)OC(=O)c1ccc(NC(=O)C2C3CC4OC(=O)C2C4C3)cc1 (stereo unspecified) | 104% (inactive) | 91.8% (inactive) | 95.6% (inactive) | 7.04% (inactive) | 88.5% | 95.6% | -1.49% (inactive) | -4.91% (inactive)
O=C(CCn1c(=O)c2ccccc2n(CC(=O)NCCC2=CCCCC2)c1=O)NCc1ccco1 | 99% (inactive) | 90.9% (inactive) | 92.2% (inactive) | 5.12% (inactive) | 87% | 92.2% | -5.06% (inactive) | -2.79% (inactive)
Cc1cc(C(=O)Nc2nnc(C(F)(F)F)s2)no1 | 98% (inactive) | 107% (inactive) | 105% (inactive) | 5.13% (inactive) | 99.8% | 105% | -7.4% (inactive) | 0.32% (inactive)
CC(N)C12CC3CC(C1)CC(C(C)N)(C3)C2 (stereo unspecified) | 87% (inactive) | 110% (inactive) | 101% (inactive) | 11.4% (inactive) | 89.4% | 101% | -3.6% (inactive) | -4.18% (inactive)
COc1cccc(NC(=O)N(CCCN2CCOCC2)C(C)c2cc3cccc(OC)c3o2)c1 (stereo unspecified) | 65% (inactive) | 99.9% (inactive) | 93.2% (inactive) | -3.43% (inactive) | 96.6% | 93.2% | -8.08% (inactive) | -0.55% (inactive)
CCOC(=O)Nc1nnc(-c2ccccc2OC)s1 | 86% (inactive) | 98.2% (inactive) | 93.9% (inactive) | 0.53% (inactive) | 93.3% | 93.9% | -0.14% (inactive) | -4.68% (inactive)
CC1C/C=C/C=C/C=C/C=C/C(O[C@@H]2O[C@H](C)[C@@H](O)[C@H](N)[C@@H]2O)CC2OC(O)(CC(O)CC3OC3/C=C/C(=O)O1)CC(O)C2C(=O)O (stereo partly specified) | 121% (inactive) | 99.7% (inactive) | 92.3% (inactive) | 8.26% (inactive) | 84.1% | 92.3% | 2.6% (inactive) | -2.67% (inactive)
CCOc1ccc(NC(=O)CC2NCCNC2=O)cc1 (stereo unspecified) | 125% (inactive) | 108% (inactive) | 95.3% (inactive) | 2.51% (inactive) | 92.8% | 95.3% | -5.95% (inactive) | -2.36% (inactive)

SMILES | viability [1] | viability [2] | viability [3] | differential viability (reversal) ([4]; H69AR cells + 2 uM doxorubicin) | viability [4, 7] | viability [4, 8] | inhibition [5] | inhibition [6]
CCC(C)n1ncn(-c2ccc(N3CCN(c4ccc(OCC5COC(Cn6cncn6)(c6ccc(Cl)cc6Cl)O5)cc4)CC3)cc2)c1=O (stereo unspecified) | 84% (inactive) | 7.76% (active) | 69.8% (inactive) | -1.92% (inactive) | 71.8% | 69.8% | 100% (active) | 96.7% (active)
C=CCOC(=O)C1=C(C)NC(=O)NC1c1cn(-c2ccccc2)nc1-c1cccs1 (stereo unspecified) | 119% (inactive) | 81.9% (inactive) | 91% (inactive) | -3.71% (inactive) | 94.7% | 91% | -6.49% (inactive) | 1.09% (inactive)
COC(=O)c1[nH]c(C)c(/C(O)=C2\C(=O)C(=O)N(CCN3CCOCC3)C2c2cccs2)c1C (stereo unspecified) | 105% (inactive) | 76.5% (inactive) | 17.3% (active) | -54.5% (inactive) | 71.8% | 17.3% | -2.3% (inactive) | 13.1% (inactive)
Clc1ccccc1CN1CCc2sccc2C1 | 95% (inactive) | 78.2% (inactive) | 99% (inactive) | 19.9% (inactive) | 79.1% | 99% | 1.95% (inactive) | 8.17% (inactive)
O=C(CCC1COc2ccccc2O1)NCC1COc2ccccc2O1 (stereo unspecified) | 125% (inactive) | 103% (inactive) | 87.8% (inactive) | 4.35% (inactive) | 83.4% | 87.8% | -6.3% (inactive) | 4.68% (inactive)
Cn1c(-c2ccccc2)cnc1SCc1nc2ccccc2c(=O)[nH]1 | 107% (inactive) | 105% (inactive) | 101% (inactive) | 18.1% (inactive) | 82.5% | 101% | -2.53% (inactive) | 4.18% (inactive)
CC(=O)Nc1ccc(NC(=O)Cn2cc3c(n2)CCC(C)C3)cc1 (stereo unspecified) | 108% (inactive) | 103% (inactive) | 90.6% (inactive) | -4.05% (inactive) | 94.6% | 90.6% | -8.24% (inactive) | -8.73% (inactive)
Cc1ccc(-n2ncc3c(=O)n(CC(=O)N4CCCc5ccccc54)cnc32)cc1C | 82% (inactive) | 60.5% (inactive) | 90.8% (inactive) | -10% (inactive) | 101% | 90.8% | 6.08% (inactive) | -2.73% (inactive)
O=C(CSc1nc2ccccc2o1)N1CCN(C(=O)c2ccco2)CC1 | 117% (inactive) | 102% (inactive) | 94.5% (inactive) | 1.25% (inactive) | 93.3% | 94.5% | -6.67% (inactive) | -1.45% (inactive)
COc1ccccc1CC(=O)NCC1CCCO1 (stereo unspecified) | 110% (inactive) | 113% (inactive) | 99% (inactive) | 8.34% (inactive) | 90.7% | 99% | -8.13% (inactive) | -4.55% (inactive)
CCN(CC)CCN1C(=O)C(=O)/C(=C(/O)c2ccc(OC(C)C)cc2)C1c1ccncc1 (stereo unspecified) | 133% (inactive) | 112% (inactive) | 91.1% (inactive) | 6.59% (inactive) | 84.5% | 91.1% | -6.76% (inactive) | 3.09% (inactive)
CCCC(=O)n1nc(-c2ccc(OC)cc2)nc1N | 101% (inactive) | 93.6% (inactive) | 105% (inactive) | 7% (inactive) | 98.3% | 105% | -1.56% (inactive) | 5.74% (inactive)
CCCOc1cccc(NC(=O)c2c(-c3ccccc3)noc2C)c1 | 94% (inactive) | 89.7% (inactive) | 86.7% (inactive) | -15.2% (inactive) | 102% | 86.7% | 0.78% (inactive) | -1.97% (inactive)
O=C(CCn1cccc1)N1CCc2ccccc21 | 104% (inactive) | 83% (inactive) | 101% (inactive) | 13.3% (inactive) | 87.6% | 101% | -2.08% (inactive) | 2.13% (inactive)
CC(CCc1ccccc1)NCC(O)c1ccc(O)c(C(N)=O)c1 (stereo unspecified) | 94% (inactive) | 104% (inactive) | 93.8% (inactive) | 1.8% (inactive) | 92% | 93.8% | 1.17% (inactive) | -3.17% (inactive)
CC(=O)N1CN(C2CCCC2)Cc2c1sc1c2CCCC1 | 95% (inactive) | 103% (inactive) | 101% (inactive) | -16% (inactive) | 117% | 101% | -8.22% (inactive) | 0.36% (inactive)
COc1cccc(-c2nnc(SCC(N)=O)n2-c2ccc(Cl)cc2)c1 | 114% (inactive) | 103% (inactive) | 97.1% (inactive) | 4.49% (inactive) | 92.6% | 97.1% | 0% (inactive) | -4.19% (inactive)
Cn1cnc2c1c(=O)[nH]c(=O)n2C | 108% (inactive) | 85.7% (inactive) | 96.1% (inactive) | -0.7% (inactive) | 96.8% | 96.1% | -0.91% (inactive) | 6.33% (inactive)
